Compound activity: PubChem, several laboratories
Beta2AR agonist – activates human beta-2 adrenergic receptor causing internalization | P07550 | Am2.2-beta2AR cells, FAP receptor internalization, flow cytometry | 340,000 compounds, 0.43% hits | response, % (no concentration beside the values);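 active = response above a set limit, near 3 SD of response in nonfluorescent compounds, cut at about 42% in these data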
Target sequence (P07550 whole entry, looked up): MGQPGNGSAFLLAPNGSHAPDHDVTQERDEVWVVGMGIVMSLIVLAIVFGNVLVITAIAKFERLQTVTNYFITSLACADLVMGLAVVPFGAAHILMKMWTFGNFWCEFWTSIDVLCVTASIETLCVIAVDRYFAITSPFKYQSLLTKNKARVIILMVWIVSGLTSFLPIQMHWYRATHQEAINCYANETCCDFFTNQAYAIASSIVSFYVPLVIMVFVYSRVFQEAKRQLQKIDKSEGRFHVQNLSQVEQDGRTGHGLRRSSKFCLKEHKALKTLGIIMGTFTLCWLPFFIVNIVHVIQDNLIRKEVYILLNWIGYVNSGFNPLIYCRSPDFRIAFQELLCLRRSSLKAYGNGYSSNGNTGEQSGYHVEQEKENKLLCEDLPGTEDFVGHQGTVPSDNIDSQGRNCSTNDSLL
Dynein transport – blocks dynein driven cargo transport along microtubules; 3617.4 mouse cells, GR-EGFP nuclear translocation imaging; test concentration mostly 20 µM; stimulated with dexamethasone, 1 µM; stronger effect = lower value; z-score, hits read low; 220,000 compounds, 0.47% hits;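 active = plate z-score of nuclear minus cytoplasmic receptor signal below a set negative limit, without overly bright fluorescence or cell loss, cut at about -3.5 in these data, passing the limit was not always enough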;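 note: z-score of nuclear minus cytoplasmic ring GR-EGFP intensity difference per well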
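Buffer or medium: tet-free, stripped-serum medium; reagent: dexamethasone at 1.0 µM final, 30 min; incubation: 48 h induction, 1 h compound, 30 min dex at 37 °C; measured by: formaldehyde fixation, Hoechst nuclear stain, 10x automated fluorescence imaging; read-out: nuclear-to-cytoplasmic GR-EGFP distribution per well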
CHOP UPR activ – apoptotic UPR (CHOP) activation. CHO-CHOP luciferase reporter, luminescence; percent of tunicamycin response over DMSO baseline. activation, % at 10 µM. 330,000 compounds, 0.34% hits. AID 449763;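 active = at 10 µM dose, activation of 40% or more, normalized to positive control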
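Dosing – one dose, 10 µM in 0.5% DMSO · System – CHO-CHOP cells, stable luciferase reporter of PERK-eIF2a-CHOP signalling · Input – 500 cells/well · Control set – tunicamycin 10 µg/mL final as positive, DMSO-only wells as negative · Timing – 6 h compound treatment, 37 °C · Measure – % activation vs tunicamycin · Technique – luminescence read with Steady-Glo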
UPR XBP1 act – adaptive UPR (XBP1) activation. CHO-XBP1 luciferase reporter, IRE1-XBP1 UPR activation, luminescence; percent of tunicamycin response, DMSO as zero. 330,000 compounds, 0.33% hits. AID 463104. activation, % at 20 µM;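 active = versus positive control, 20 µM dose yields 30% or more activation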
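assay system = CHO-XBP1 luciferase reporter cells | amount = 1000 cells/well | buffer or medium = F12 plus 10% FBS | compound dosing = single point, 20 µM final compound, 1% DMSO | incubation = 16-18 h cell attachment at 37 °C, then 6 h compound exposure | detection = Steady-Glo luminescence read | controls = tunicamycin 10 µg/mL and vehicle-only wells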
pCIP destab – compounds decreasing mouse p/CIP protein stability; Q05BA5; F442A p/CIP-EGFP cells, EGFP fluorescence, 16 h; decrease of EGFP signal, % at 10 µM; 290,000 compounds, 0.01% hits;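 active = EGFP signal decrease of at least 30% at 10 µM or well 3 SD below plate mean, unless failing retest; inactive = the rest, including hits failing retest or dose response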
CHOP inhibitor – inhibitors of CHOP induction in ER stress response | AID 2732 | inhibition, % at 10 µM | 220,000 compounds, 3.8% hits | CHO-K1 CHOP-promoter luciferase, tunicamycin-induced, 15-18 h;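 active = compounds that reduced the stress-induced luciferase reporter signal by more than about 70% of percent inhibition, limit read from the data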
UPR CHOP confirm – confirmation of apoptotic unfolded protein response (CHOP) activators | shares compounds with CHOP UPR activ | CHO-CHOP cells, CHOP-luciferase reporter luminescence; percent of tunicamycin response, DMSO as zero | activation, % at 10 µM | 1,000 compounds, 64% hits; in the data active = activation above about 33%
Numbers stand for hits; . = inactive; / = no result shown. The full list was thinned out, with hits kept by preference.

SMILES | Beta2AR agonist | Dynein transport | CHOP UPR activ | UPR XBP1 act | pCIP destab | CHOP inhibitor | UPR CHOP confirm
O=C1CCN(Cc2ccc(O)cc2)CCN1CCO | . | / | . | . | . | / | /
O=C(C[C@H]1C[C@H](C(=O)N2CCCCC2)[C@@]2(CCc3ccccc3)c3[nH]c4ccc(Cl)cc4c3CCN2C1=O)NCCN1CCOCC1 | . | / | 52.1 | . | / | / | .
Cc1nn(Cc2ccc(Cl)c(Cl)c2)c(C)c1NC(=O)c1sc2ccccc2c1Cl | . | . | . | . | . | . | /
COCCOc1ccc(C(F)(F)F)cc1NC(=O)c1ccc(C(F)(F)F)cc1 | . | . | . | . | . | . | /
CC(C)CC(=O)Nc1nnc(SCC(=O)NC2CCCCC2)s1 | . | / | . | . | . | / | /
NS(=O)(=O)c1ccc(-n2nncc2-c2ccco2)cc1 | . | / | . | . | . | / | /
CC(C)N(C(=O)[C@H]1CC(CC(=O)NCCCn2ccnc2)C(=O)N2CCc3c([nH]c4ccccc34)[C@]12C)C(C)C (stereo partly specified) | . | / | . | . | / | / | /
CCOC(=O)c1c(-c2ccc(-c3ccccc3)cc2)csc1NC(=O)CNCCN(C)C | . | / | 42.4 | . | . | / | 119.3
CCN(Cc1ccccc1)S(=O)(=O)c1ccc(C(=O)N(CCCN(C)C)c2nc3c(C)c(C)ccc3s2)cc1 | . | / | . | . | / | / | /
CCN1CCN(c2nc3c(C)cccn3c(=O)c2/C=C(\C#N)C(=O)NCCCOC)CC1 | . | / | . | . | . | / | /
COc1ccc(/C=C2\CN(Cc3ccccc3)C/C(=C\c3ccc(OC)c(O)c3)C2=O)cc1O | . | / | 50.9 | . | . | / | 42.6
Cc1ccc(C(=O)Sc2cccccc2=O)cc1 | . | / | 112.1 | . | . | / | .
CCCNC(=O)c1nn2cc(Br)cnc2c1Br | . | . | . | . | . | . | /
O=C1c2cccc3c([N+](=O)[O-])ccc(c23)C(=O)N1CCc1ccccn1 | . | . | 57.7 | . | . | . | .
Cc1cc(C(=O)CCl)c(C)n1CCc1ccc(F)cc1 | . | . | 178.9 | . | . | . | 195.1
Cn1c(/C=C/c2ccc([N+](=O)[O-])o2)nc2ccccc2c1=O | . | . | 126.6 | . | . | / | 74.8
O=C(CCc1nnc2ccc(N3CCC4(CC3)OCCO4)nn12)NCc1ccc(F)cc1 | . | / | . | . | . | / | /
COc1cc(NC(=S)N2CCCC2)cc(OC)c1 | . | / | . | . | . | / | /
O=C(Nc1nc(-c2ccccc2)cs1)c1ccccc1NS(=O)(=O)c1ccc(F)cc1 | . | . | . | . | . | . | /
COc1ccc(CC2=CC(=O)c3ccccc3C2=O)cc1 | 56.5 | / | 187.1 | . | . | / | 190.9
Oc1ccc(-c2cn3c(n2)SCC3)cc1O | . | . | 51.6 | . | . | . | .
Cc1cccc(C)c1NC(=O)CNC(=O)c1cn(-c2ccccc2)nc1-c1ccccc1 | . | / | . | . | . | / | /
Cn1[nH]c(C(F)(F)F)c(C=NCc2ccc(Cl)cc2)c1=O | . | . | . | . | . | . | /
Clc1ccc(-c2nnc(CSc3nnc(-c4cccs4)n3Cc3ccccc3)o2)cc1 | . | . | 46.9 | . | . | . | .
Cc1c2cnn(CC(=O)NCc3ccccn3)c(=O)c2c(C)n1Cc1ccccc1 | . | / | . | . | . | / | /
SMILES | Beta2AR agonist | Dynein transport | CHOP UPR activ | UPR XBP1 act | pCIP destab | CHOP inhibitor | UPR CHOP confirm
O=[N+]([O-])/C=C\c1ccc(N2CCOCC2)cc1 | . | / | 51.5 | . | / | / | 126.3
O=C(CCCCn1cnc2c(=S)nc[nH]c21)Nc1ccc(C(=O)O)c(O)c1 | . | / | / | / | / | / | /
C[C@@H]1CN([C@H](C)CO)C(=O)c2cc(NC(=O)Nc3ccc(C(F)(F)F)cc3)ccc2O[C@H]1CN(C)Cc1ccc(Cl)c(Cl)c1 | . | / | 183.8 | . | / | / | 60.4
O=C(Nc1nccs1)c1cccc(N2C(=O)c3cccc4c([N+](=O)[O-])ccc(c34)C2=O)c1 | . | . | 85.2 | . | . | . | 121.9
COc1ccc(CNC(=O)C2CCN(S(=O)(=O)c3cccc(C(F)(F)F)c3)CC2)cc1 | . | / | . | . | / | / | /
Cc1ccc(-c2ccc(/C=C/C(=O)c3ccccc3)o2)cc1 | . | . | 192.9 | . | . | . | .
Oc1ccc(/C=N/N2CCN(C3c4ccccc4-c4ccccc43)CC2)cc1O | . | . | 101.8 | . | . | 91.3 | 52.7
COc1ccccc1OC(=O)CCN1c2ccccc2Sc2ccccc21 | . | . | . | . | . | . | /
CN(C)Cc1c(O)ccc2c1O/C(=C\C=C\c1ccccc1)C2=O | . | . | 96.5 | . | . | . | .
O=C(/C=C/Sc1ccccc1)c1ccc(Cl)cc1 | . | . | 113.3 | . | . | . | 103.5
Cc1ccc(Sc2nc3ccc(C)cn3c(=O)c2/C=N/O)cc1 | . | . | 51.6 | . | . | . | .
Cc1ccc(C(=O)/C=C/C(=O)c2ccc(C)cc2)cc1 | . | . | 139.1 | . | . | 106.2 | 369.9
COc1nnc(-c2ccc(C(=O)N3C[C@@H]4C[C@H](C3)c3cccc(=O)n3C4)cc2)c2ccccc12 | . | . | / | / | . | . | /
O=C1C2CC=CCC2C(=O)N1c1ccc(NCCc2ccc(Cl)cc2)c([N+](=O)[O-])c1 (stereo unspecified) | . | . | 46.4 | . | . | . | .
[O-][n+]1c(/C=C/c2ccccc2)ccc2ccccc21 | . | / | 126.7 | . | . | / | .
O=C(OCCc1ccccc1)c1cc(O)c(O)c(O)c1 | . | / | 117.6 | . | / | / | .
Cc1ccc(CN2CCN(/N=C/c3ccc(O)c(O)c3)CC2)cc1 | . | / | 147.5 | . | . | / | 105.5
O=[N+]([O-])c1cc(-c2nnc(C34CC5CC(CC(C5)C3)C4)o2)cc([N+](=O)[O-])c1 | . | . | 136.5 | . | . | . | .
Cc1ccc(-c2nc3ccccc3o2)cc1NC(=S)NC(=O)/C=C/c1ccco1 | . | . | . | . | . | . | /
CSc1nc(-c2ccc(C)cc2)nc(C(Cl)Cl)n1 | . | . | 52.2 | . | . | . | .
CCOc1cc(/C=N/Nc2nc(C)cc(=O)[nH]2)ccc1O | . | / | . | . | . | / | /
O=C(CCl)Nc1c2c(nn1-c1ccccc1)CSC2 | . | / | 70.1 | . | . | / | .
COc1ccc(NC(=O)N2CCCC(C(=O)NCCc3ccccc3)C2)cc1 (stereo unspecified) | . | / | . | . | . | / | /
CC(C)Cc1nc(N2CCN(C(=O)C(C)C)CC2)c(C#N)c2c1CCC2 | . | . | 40.2 | . | . | . | .
CCOc1ccc(CCNC(=O)CCCN2C(=O)c3ccccc3C2=O)cc1OCC | . | . | . | . | . | . | /
COc1ccc(NC(=O)C2CC3C=CC2C3)c([N+](=O)[O-])c1 (stereo unspecified) | . | / | / | / | / | / | /
Cc1ccc(S(=O)(=O)Nc2ccc(=O)n(Cc3ccc(Cl)c(Cl)c3)c2)cc1 | . | . | . | . | . | . | /
